This is a sample that favours compounds with a hit; in the whole collection about 2.4% have one here.
Fh CTSL1 inh: cathepsin L1 inhibition, PFM18AAP counter-screen; inhibition, % at 5.96 µM; AID 1906; recombinant F. hepatica cathepsin L1, Z-Leu-Arg-MCA fluorescence; hit rate 0.49% among 300,000;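 active = inhibition above the mean of all tested compounds plus 3 SD, set per screening campaign, cut at about 17% in these data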;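 note: 0% = plate median of test compound wells and 100% = 1 µM Z-Phe-Ala-diazomethylketone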
Cardio protect: myocardial damage modulation in H9c2 cells. H9c2 cardiomyocytes, H2O2 injury protection, ATPLite, 2 h. protection from H2O2 cell death, % at 20 µM. hit rate 0.63% among 360,000;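 active = compounds giving at least 50% protection of heart cells from peroxide-induced death in the single-dose screen, raw or plate-pattern-corrected value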;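 note: 0% = DMSO wells with peroxide and 100% = DMSO wells without peroxide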
JMJD2C inh: inhibitors of human GASC-1 (JMJD2C) demethylase | GST-JMJD2C(1-420) H3K9me3 demethylation, DELFIA europium | Q9H3R0 | hit rate 0.069% among 330,000 | inhibition, % at 2.35 µM;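 active = more than half of a compound's replicate wells show inhibition beyond 50%, single wells judged on their own value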;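 note: signal counts dimethyl H3K9 product captured on neutravidin plate; 0% = median of DMSO wells and 100% = 0.3 times that DMSO median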
PP5 inh: inhibitors of human protein phosphatase 5 (PP5); P53041; purified PP5c, OMFP substrate fluorescence; inhibition, % at 6.7 µM; hit rate 0.18% among 320,000; AID 1987;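 active = inhibition above the campaign's mean inhibition across all tested compounds plus 3 SD, cut at about 9.5% in these data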;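 note: 0% = DMSO only and 100% = 100 µM cantharidin control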
Target sequence (P53041 whole entry, looked up): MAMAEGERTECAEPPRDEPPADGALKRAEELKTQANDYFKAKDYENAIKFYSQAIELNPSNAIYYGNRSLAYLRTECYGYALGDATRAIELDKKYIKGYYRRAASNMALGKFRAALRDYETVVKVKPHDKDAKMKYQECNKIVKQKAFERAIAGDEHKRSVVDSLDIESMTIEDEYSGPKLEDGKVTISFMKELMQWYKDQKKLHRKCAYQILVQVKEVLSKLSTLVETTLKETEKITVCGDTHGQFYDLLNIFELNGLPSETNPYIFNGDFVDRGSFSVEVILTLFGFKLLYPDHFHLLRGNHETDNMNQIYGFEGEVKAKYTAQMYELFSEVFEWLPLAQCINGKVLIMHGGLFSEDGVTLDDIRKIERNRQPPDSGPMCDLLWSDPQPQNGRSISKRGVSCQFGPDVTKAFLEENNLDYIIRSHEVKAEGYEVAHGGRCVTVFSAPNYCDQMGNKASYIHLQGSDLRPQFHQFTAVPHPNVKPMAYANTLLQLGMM
T cruzi repl: blocks replication of Trypanosoma cruzi; T. cruzi beta-gal in NIH3T3, luminescence, 90 h; inhibition, % (no concentration beside the values); hit rate 1.4% among 300,000; AID 1885;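 active = mean inhibition across valid replicates above about 55%, limit read from the data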;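 note: signal also drops with host cell toxicity which is not excluded here; 0% = plate median of DMSO wells and 100% = zero luminescence signal; higher percent means less beta-gal luminescence so fewer parasites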
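Read-out: Parasite load inhibition, % | Test system: Mouse NIH/3T3 fibroblasts infected with β-gal-expressing T. cruzi Tulahuen C4 | Amount: 5,000 cells/well | Medium: DMEM, 2% fetal bovine serum | Signal: GalScreen β-gal luminescence, detergent lysis, 60 min | Timing: 3 h attach, ≥90 h co-culture | Also added: Tulahuen C4 trypomastigotes, 5000/well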
pCIP destab: compounds decreasing mouse p/CIP protein stability; F442A p/CIP-EGFP cells, EGFP fluorescence, 16 h; decrease of EGFP signal, % at 10 µM; hit rate 0.01% among 290,000; AID 1984;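 active = EGFP signal decrease of at least 30% at 10 µM or well 3 SD below plate mean, unless failing retest; inactive = the rest, including hits failing retest or dose response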
Active calls of the source: *; ! = not active in a repeat.

Cc1ccnc(NC(=O)c2ccc([N+](=O)[O-])s2)c1 was read as Fh CTSL1 inh -3.5, Cardio protect -8.5, JMJD2C inh 8.2, PP5 inh 1.0, T cruzi repl 55.5* and pCIP destab -8.1.
Screening C/C(Cn1nnc([N+](=O)[O-])n1)=N\NC(=O)c1ccc(Cl)c(Cl)c1 returned Fh CTSL1 inh 14.2, Cardio protect 12.0, JMJD2C inh 4.1, PP5 inh 1.9, T cruzi repl 65.8* and pCIP destab -4.7.
For CN(CC(=O)Nc1ccc(F)cc1)C(=O)COC(=O)c1ccc(-c2ccccc2)cc1 the results were Fh CTSL1 inh 4.9, Cardio protect -6.4, JMJD2C inh 23.9, PP5 inh -0.3 and T cruzi repl -6.9.
For COc1ccc(-c2cc(C(=O)NC(C)c3ccccn3)c3ccccc3n2)cc1OC (configuration not stated) the results were Cardio protect 54.8*, JMJD2C inh 1.6 and PP5 inh 2.1.
`CC(=O)Nc1ccc(-c2ccnc3c2CC(C)(C(=O)NCc2ccc(F)c(F)c2)O3)cc1` (configuration not stated) gave Cardio protect 9.7.
For NC(=S)N/N=C1\CCSc2ccc(Cl)cc21 the results were Fh CTSL1 inh 25.8*, Cardio protect -5.9, JMJD2C inh -12.6, PP5 inh 1.1, T cruzi repl 42.6 and pCIP destab 6.0.
COc1cc(CCN2C(=O)c3cccc4cccc(c34)C2=O)c(S(=O)(=O)NCCO)cc1OC was read as Fh CTSL1 inh -1.7, Cardio protect 25.9, JMJD2C inh -2.8, PP5 inh 3.7, T cruzi repl 4.3 and pCIP destab -8.8.
For N#Cc1cc(Oc2cccc3cccnc23)c(-n2nnc3ccccc32)cc1C#N the results were Fh CTSL1 inh -3.4, Cardio protect -1.6, JMJD2C inh -7.3, PP5 inh 6.2, T cruzi repl 57.3* and pCIP destab -1.5.
`CC1(c2ccccc2)NC(=O)N(CC(=O)N2CCN(S(=O)(=O)c3ccccc3[N+](=O)[O-])CC2)C1=O` (configuration not stated) gave Fh CTSL1 inh -0.8, Cardio protect -0.5, JMJD2C inh 2.5, PP5 inh 1.0, T cruzi repl 0.0 and pCIP destab -4.6.
For CN(C)CCN(C(=O)c1ccc(S(=O)(=O)N(C)C)cc1)c1nc2cc3c(cc2s1)OCCO3 the results were Fh CTSL1 inh -2.5, Cardio protect 8.9, JMJD2C inh -20.0, PP5 inh -0.2, T cruzi repl 60.7* and pCIP destab -9.0.
`C[C@H]1[C@H](NC(=O)C(=NOC(C)(C)C(=O)O)c2csc(N)n2)C(=O)N1S(=O)(=O)O` gave Fh CTSL1 inh 5.7, Cardio protect 7.1 and PP5 inh -2.1.
CCOc1ccc(NC(=O)c2cn(-c3ccc(OCC)cc3)c(=O)c3cc(OC)c(OC)cc23)cc1 was read as Fh CTSL1 inh 9.2, Cardio protect 8.4, JMJD2C inh 5.1, PP5 inh 8.5, T cruzi repl inconclusive and pCIP destab -25.2.
Screening Cc1cccc(Cc2cnc(N3C(=N)SC(C)C3=O)s2)c1 (configuration not stated) returned Fh CTSL1 inh -3.0, Cardio protect 27.4, JMJD2C inh 29.7, PP5 inh 0.0, T cruzi repl 68.1* and pCIP destab 10.1.
`COc1ccc(NC(=O)CN(c2ccc(OC)c(Cl)c2)S(=O)(=O)c2ccccc2)c(OC)c1` gave Fh CTSL1 inh -0.2, Cardio protect -2.1, JMJD2C inh -7.1, PP5 inh 3.0, T cruzi repl 32.8 and pCIP destab -5.9.
Screening CCCN(CCC)CCCNC(=S)Nc1ccc2nc(N3CCN(C)CC3)cc(C)c2c1 returned Fh CTSL1 inh -1.2, Cardio protect 2.2, JMJD2C inh 1.1, PP5 inh -2.0, T cruzi repl 57.0* and pCIP destab 1.1.
Screening O=[N+]([O-])c1ccc(-c2nc(Nc3ccc(O)cc3)c3ccccc3n2)cc1 returned Cardio protect 51.7*, JMJD2C inh 3.9, T cruzi repl 17.6 and pCIP destab 2.3.
`CCOC(=O)C1CCCN(Cc2ccc(-c3ccccc3)cc2)C1` (configuration not stated) gave Fh CTSL1 inh 2.6, Cardio protect -4.1, JMJD2C inh -17.0, PP5 inh 4.3, T cruzi repl 68.2* and pCIP destab 3.6.
For COc1ccc2cc3cc(C(=O)Nc4cc(OC)c(OC)c(OC)c4)oc3nc2c1 the results were Fh CTSL1 inh -0.4, Cardio protect 57.7*, JMJD2C inh -5.6, PP5 inh -0.1, T cruzi repl 8.8 and pCIP destab -9.9.
For CCN(CC)CCCNc1nc2cc(OC)c(OC)cc2c2nc(-c3cccnc3)nn12 the results were Fh CTSL1 inh 3.3, Cardio protect 12.5, JMJD2C inh 79.8, PP5 inh 1.8, T cruzi repl 51.6 and pCIP destab 17.6.
CCc1c(C(=O)NCCc2cccc(C)c2)[nH]c(C)c1C(C)=O was read as Fh CTSL1 inh 0.8, Cardio protect -5.7, JMJD2C inh -1.4, PP5 inh -2.2, T cruzi repl 11.0 and pCIP destab -6.6.
Screening COc1ccc(Cc2nc3c4c(ncn3n2)Oc2ccc3ccccc3c2C4c2ccc(OC)c(OC)c2)cc1 (configuration not stated) returned Fh CTSL1 inh -3.7, Cardio protect -7.9, JMJD2C inh 17.6, PP5 inh 4.3, T cruzi repl 57.2* and pCIP destab -2.6.
`O=C(N/N=C/c1cccc2nccnc12)c1ccncc1` gave Fh CTSL1 inh 3.8, Cardio protect 65.3*, JMJD2C inh 2.3, PP5 inh -1.6, T cruzi repl -15.9 and pCIP destab -4.6.
`Cc1ccc(-c2nn(-c3ccccc3)cc2CNCc2ccccc2)cc1` gave Fh CTSL1 inh -1.2, Cardio protect -19.8, JMJD2C inh -3.4, PP5 inh 3.8, T cruzi repl 62.1* and pCIP destab -10.1.
Screening CCN1C(=O)/C(=C\c2nc3ccccc3c(=O)n2CC)c2ccccc21 returned Fh CTSL1 inh -7.4, Cardio protect 16.0, JMJD2C inh 3.4, PP5 inh 2.3, T cruzi repl 2.6 and pCIP destab -31.9.
Cc1ccc(CCNC(=O)CNC(=S)N(Cc2ccccc2)Cc2cccnc2)cc1 was read as Fh CTSL1 inh 0.9, Cardio protect 6.0, JMJD2C inh -15.0, PP5 inh 0.2, T cruzi repl 72.4* and pCIP destab 1.8.
Screening OCCCNc1ncnc2sc3c(c12)CCN(Cc1ccccc1)C3 returned Fh CTSL1 inh 32.0*, Cardio protect 11.6, JMJD2C inh 3.7, PP5 inh 1.8, T cruzi repl -6.4 and pCIP destab 0.5.
`Cc1ccc(C)c(S(=O)(=O)N2CCN(C(=O)C3CCN(c4ncnc5sc(C)c(C)c45)CC3)CC2)c1` gave Fh CTSL1 inh 3.5, Cardio protect -10.0, JMJD2C inh -1.6, PP5 inh 4.1 and T cruzi repl 43.4.
CC(C)NCC(O)COCCOc1ccc(C(C)(C)C)cc1 (configuration not stated) was read as Fh CTSL1 inh -2.9, Cardio protect 0.2, JMJD2C inh -4.2, PP5 inh -0.8, T cruzi repl 32.3 and pCIP destab 3.4.
Screening COc1ccc(/C=N/Nc2ncc(Br)cn2)c(OC)c1 returned Fh CTSL1 inh 2.6, Cardio protect -6.1, JMJD2C inh 8.4, PP5 inh 0.6, T cruzi repl -35.3 and pCIP destab 11.4.
`O=C(CN(Cc1ccccc1)S(=O)(=O)c1ccc(Cl)cc1)NCC1CCCO1` (configuration not stated) gave Fh CTSL1 inh 1.1, Cardio protect 2.8, JMJD2C inh 11.4, PP5 inh 3.0, T cruzi repl 6.6 and pCIP destab 17.0.
